Assay results pooled from the literature.

| SMILES | cell line | observed | mode | technique | time | setting | IC50 [µM] |
| --- | --- | --- | --- | --- | --- | --- | --- |
| Cc1[nH]c(/C=C2\C(=O)Nc3ccc(S(=O)(=O)N(C)c4cccc(Cl)c4)cc32)c(C)c1C(=O)N1CCN(C)CC1 | Rh30 | cell growth or viability |  |  | 72 h |  | 4.7 |
| Cn1nnc2c(C(=O)N3CCCC3)ncn2c1=O | D54 | cell growth or viability |  | resazurin | 7 days |  | 12 |
| Cc1ccc2nc(-c3ccc(Cl)cc3)n(Cc3ccccc3)c2c1 | human Rhabdomyosarcoma cell | cell growth or viability |  | MTT |  |  | 4.83 |
| COc1ccccc1/C=C/CNCC(O)COc1ccncc1 (stereo not shown) | NCI-H1299 | cell growth or viability |  | CCK-8 | 72 h |  | 34.1 |
| Cc1ccc2nc(-c3ccc(Cl)cc3)n(Cc3ccccc3Cl)c2c1 | human Rhabdomyosarcoma cell | cell growth or viability |  | MTT |  |  | 41 |
| O=C(/C=C(O)/C=C/c1c[nH]c2ccccc12)/C=C/c1c[nH]c2ccccc12 | CHO-K1 | cell growth or viability |  | SRB | 72 h |  | 12.1 |
| CC(C)(C)Nc1c(-c2ccc(N)cc2)nc2ccccn12 | Vero | cell growth or viability |  | MTT | 48 h |  | 91 |
| O=C1C=C(/C=C/c2cccnc2)N(CCCO)C(c2cccnc2)C1 (stereo not shown) | CHO-K1 | cell growth or viability |  | SRB | 72 h |  | > 75 |
| O=C(O)Cc1ccccc1Nc1c(Cl)cccc1Cl | RAW264.7 | TNF-α release | inhibitor |  |  | LPS-stimulated | 21.3 |
| O=C(/C=C(O)/C=C/c1cccnc1)/C=C/c1cccnc1 | CHO-K1 | cell growth or viability |  | MTT | 72 h |  | 7.2 |
| Cc1ccc2nc(-c3ccco3)n(Cc3ccccc3)c2c1 | human Rhabdomyosarcoma cell | cell growth or viability |  | MTT |  |  | 39.2 |
| COc1ccccc1/C=C/CNCC(O)COc1ccccc1 (stereo not shown) | NCI-H1299 | cell growth or viability |  | CCK-8 | 72 h |  | 33.1 |
| O=C(/C=C(O)/C=C/c1ccc2ccccc2n1)/C=C/c1c[nH]c2ccccc12 | CHO-K1 | cell growth or viability |  | SRB | 72 h |  | 43.3 |
| O=[N+]([O-])c1ccc(-c2nc3cnccn3c2NC2CCCCC2)cc1 | Vero | cell growth or viability |  | MTT | 48 h |  | 64 |
| COc1ccccc1/C=C/CNCC(O)COc1ccc2[nH]ccc2c1 (stereo not shown) | NCI-H1299 | cell growth or viability |  | CCK-8 | 72 h |  | 25.3 |
| O=C(/C=C(/C=C/c1cccnc1)NCCCO)/C=C/c1cccnc1 | CHO-K1 | cell growth or viability |  | MTT | 72 h |  | > 75 |
| COc1ccccc1NCCCNCC(O)COc1cccc2[nH]c3ccccc3c12 (stereo not shown) | NCI-H1299 | cell growth or viability |  | CCK-8 | 72 h |  | 8.9 |
| CC(C)C[C@H](NC(=O)[C@H](Cc1ccccc1)NC(=O)c1cnccn1)B(O)O | SNU-840 | cell growth or viability |  | ATP luminescence |  |  | 0.0081 |
| COc1cc(/C=C/C(=O)/C=C(O)/C=C/c2ccc[nH]2)ccc1O | CHO-K1 | cell growth or viability |  | SRB | 72 h |  | 49 |
| Cc1ccc2nc(-c3ccc(Cl)cc3Cl)[nH]c2c1 | human Rhabdomyosarcoma cell | cell growth or viability |  | MTT | 48 h |  | 29.9 |
| COc1ccccc1/C=C/CNCC(O)COc1ccc2ccccc2c1 (stereo not shown) | NCI-H1299 | cell growth or viability |  | CCK-8 | 72 h |  | 16.3 |
| CC(C)CNC(=C\C(=O)/C=C/c1cccnc1)/C=C/c1cccnc1 | CHO-K1 | cell growth or viability |  | MTT | 72 h |  | 17.7 |
| O=C(/C=C(O)/C=C/c1cccs1)/C=C/c1c[nH]c2ccccc12 | CHO-K1 | cell growth or viability |  | SRB | 72 h |  | 11.1 |
| COCCNC(=C\C(=O)/C=C/c1cccnc1)/C=C/c1cccnc1 | CHO-K1 | cell growth or viability |  | MTT | 72 h |  | 45.1 |
| COc1cc2nccc(Oc3ccc(NC(=O)C4(C(=O)Nc5ccc(F)cc5)CC4)cc3)c2cc1OC | Rh30 | cell growth or viability |  |  | 72 h |  | 5.9 |

| SMILES | cell line | observed | mode | technique | time | setting | IC50 [µM] |
| --- | --- | --- | --- | --- | --- | --- | --- |
| O=C(Nc1nnc(-c2cc3ccccc3[nH]2)s1)c1cc2c([nH]c3ccccc32)c(-c2ccc(Cl)cc2)n1 | HL-60 | cell growth or viability |  | MTT | 72 h |  | 9.31 |
| COc1cc(/C=C/C(=O)/C=C(O)/C=C/c2ccncc2)ccc1O | CHO-K1 | cell growth or viability |  | MTT | 72 h |  | 13.3 |
| Cn1nnc2c(Cl)ncn2c1=O | D54 | cell growth or viability |  | resazurin | 7 days |  | 21 |
| CC1CS(=O)(=O)CCN1/N=C/c1ccc([N+](=O)[O-])o1 (stereo not shown) | RAW264.7 | cell growth or viability |  | MTT |  |  | 31 |
| COc1cc(Nc2nccc(-c3cnn4nc(OC)ccc34)n2)cc(C(F)(F)F)c1 | SNU-840 | cell growth or viability |  | ATP luminescence |  |  | 0.37 |
| COc1ccccc1CCCNCC(O)COc1cccc2[nH]c3ccccc3c12 (stereo not shown) | NCI-H1299 | cell growth or viability |  | CCK-8 | 72 h |  | 7.2 |
| CC(=O)O[C@H]1C(=O)[C@@]2(C)[C@H]([C@H](OC(=O)c3ccccc3)[C@]3(O)C[C@H](OC(=O)[C@H](O)[C@@H](NC(=O)c4ccccc4)c4ccccc4)C(C)=C1C3(C)C)[C@]1(OC(C)=O)CO[C@@H]1C[C@@H]2O | MDA-MB-436 | cell growth or viability |  | ATP luminescence | 72 h |  | 0.0099 |
| Brc1ccc(Nc2nc(NCCc3ccccc3)nc(NCCc3ccccc3)n2)cc1 | SK-BR-3 | cell growth or viability |  | SRB | 72 h |  | 25.3 |
| COc1cccc(-c2nc3ccc(C)cc3[nH]2)c1 | human Rhabdomyosarcoma cell | cell growth or viability |  | MTT | 48 h |  | 22.3 |
| COCCCN1C(/C=C/c2cccnc2)=CC(=O)CC1c1cccnc1 (stereo not shown) | CHO-K1 | cell growth or viability |  | MTT | 72 h |  | > 75 |
| COc1cc(/C=C/C(=O)/C=C(O)/C=C/c2ccccn2)ccc1O | CHO-K1 | cell growth or viability |  | MTT | 72 h |  | 25.2 |
| O=C(/C=C(/C=C/c1cccnc1)NC1CCCCC1)/C=C/c1cccnc1 | CHO-K1 | cell growth or viability |  | SRB | 72 h |  | 20.4 |
| C(=C\c1c[nH]c2ccccc12)/c1cc(/C=C/c2cccs2)[nH]n1 | CHO-K1 | cell growth or viability |  | MTT | 72 h |  | 0.9 |
| Cc1ccc2nc(-c3ccc([N+](=O)[O-])cc3)n(Cc3ccccc3Cl)c2c1 | human Rhabdomyosarcoma cell | cell growth or viability |  | MTT |  |  | 17.6 |
| CC(C)(C)Nc1c(-c2ccccc2N)nc2ccccn12 | Vero | cell growth or viability |  | MTT | 48 h |  | 90 |
| COc1cc(/C=C/c2cc(/C=C/c3cccc4cnccc34)[nH]n2)ccc1O | CHO-K1 | cell growth or viability |  | SRB | 72 h |  | 7.9 |
| Cc1ccc2nc(-c3ccc([N+](=O)[O-])cc3)n(Cc3ccccc3)c2c1 | human Rhabdomyosarcoma cell | cell growth or viability |  | MTT |  |  | 8.45 |
| COc1cc(/C=C/C(=O)/C=C(O)/C=C/c2ccnc3ccccc23)ccc1O | CHO-K1 | cell growth or viability |  | MTT | 72 h |  | 22.3 |
| Brc1ccc(Nc2nc(NCc3ccccc3)nc(NCc3ccccc3)n2)cc1 | SK-BR-3 | cell growth or viability |  | SRB | 72 h |  | 20.4 |
| COCOc1c(OC)cc(C(=O)c2csc(-c3ccccc3)n2)cc1OC | B16-F1 | cell growth or viability |  | SRB |  |  | 0.055 |
| COc1ccc(-c2nc(C(=O)Nc3nnc(-c4cc5ccccc5n4C)s3)cc3c2[nH]c2ccccc23)cc1 | HL-60 | cell growth or viability |  | MTT | 72 h |  | 30.2 |
| CCOc1ccc(-c2nc3ccc(C)cc3[nH]2)cc1 | human Rhabdomyosarcoma cell | cell growth or viability |  | MTT | 48 h |  | 76.2 |
| COc1ccccc1OCCNC[C@@H](O)COc1cccc2[nH]c3ccccc3c12 | NCI-H1299 | cell growth or viability |  | CCK-8 |  |  | 41.5 |
| Cc1ccc(C(=O)Nc2ccc(Oc3cc4cnn(C)c4cc3-c3cn[nH]c3)c(F)c2)c(=O)n1-c1ccc(F)cc1 | MKN-45 | cell growth or viability |  | ATP luminescence |  |  | 0.028 |
